XBP1 UPR activ: activators of adaptive XBP1 UPR arm, primary screen, cell-based, CHO-XBP1 luciferase reporter, luminescence, uHTS; 330,000 compounds, 0.33% hits; activation, % at 20 µM; IRE1-XBP1 UPR activation; percent of tunicamycin response, DMSO as zero; AID 463104, 2010;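 active = versus positive control, 20 µM dose yields 30% or more activation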;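 also: 100% = tunicamycin at 10 µg/mL and 0% = DMSO only wells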
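Material: CHO-XBP1 cells stably carrying IRE1-XBP1-driven luciferase reporter | Medium: F12 with 10% serum | Compound dosing: 20 µM single concentration, DMSO 1% | Incubation: Overnight seeding at 37 °C, 6 h compound treatment at 37 °C | Detection: Steady-Glo luminescence read | Read-out basis: % activation of reporter signal versus tunicamycin and DMSO controls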
CHOP UPR activ: activators of apoptotic CHOP UPR arm, primary screen, cell-based, CHO-CHOP luciferase reporter, luminescence, uHTS; 330,000 compounds, 0.34% hits; activation, % at 10 µM; AID 449763, 2010; UPR activation; percent of tunicamycin response over DMSO baseline;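 active = at 10 µM dose, activation of 40% or more, normalized to positive control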;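 also: 100% = tunicamycin at 10 µg/mL and 0% = DMSO alone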
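Material: CHO-CHOP cells, stable luciferase reporter of PERK-eIF2a-CHOP signalling; quantity: 500 reporter cells seeded per well; buffer or medium: F12 medium containing 10% fetal bovine serum; compound: one dose, 10 µM in 0.5% DMSO; incubation: 6 h compound treatment, 37 °C; measured by: Steady-Glo luciferase luminescence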
697 NFkB inh: inhibitors of PMA/ionomycin-induced NF-kB reporter, 697 cells, primary screen, B-cell NF-kB inhibitor project, cell-based, luminescence, uHTS; 697 B-cell NF-kB luciferase reporter, 16 h; inhibition, % at 4 µM; 330,000 compounds, 0.33% hits; in the data active = inhibition above about 35%
CRFBP-R2 block: antagonists of CRF-BP/CRF-R2 complex, primary screen, cell-based, HEK293, calcium dye fluorescence, uHTS; CRF-induced calcium fluorescence; inhibition, % at 11.8 µM; 350,000 compounds, 0.59% hits;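 active = inhibition of the ligand-induced calcium signal above about 50% at the single tested concentration, limit read from the data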
Jurkat NFkB inh: inhibitors of induced NF-kB luciferase reporter, primary screen, TCR NF-kB activation inhibitor project, cell-based, luminescence, uHTS | Jurkat, PMA/ionomycin-induced NF-kB luciferase reporter | inhibition, % at 4 µM | 330,000 compounds, 0.53% hits; in the data active = inhibition above about 50%
Jurkat NFkB conf: PMA/ionomycin-induced NF-kB reporter inhibitors, Jurkat retest, confirmation, T-cell NF-kB inhibitor project, cell-based, luminescence, single concentration | shares compounds with Jurkat NFkB inh | Jurkat NF-kB luciferase, 16 h | inhibition, % at 4 µM | 2,700 compounds, 27% hits | AID 435020, 2010;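 active = inhibition reaching about 45% at 4 µM in either replicate, limit read from the data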;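 also: plate controls were PMA/ionomycin stimulated DMSO wells for no effect and unstimulated DMSO wells for full effect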
The depositor's hits bear a star; x = not tested or not shown. Compounds with a hit are over-represented: about 1.8% of the library has one in this group of screens.

SMILES	XBP1 UPR activ	CHOP UPR activ	697 NFkB inh	CRFBP-R2 block	Jurkat NFkB inh	Jurkat NFkB conf
Cn1c(N2CCN(C(c3ccccc3)c3ccccc3)CC2)nc2ccccc21	-6	-3	-63	-4	-26	x
CCOC(=O)C1=CN(Cc2cccc(Br)c2)S(=O)(=O)N(CC)C1C (centres undefined)	1	1	3	17	x	x
COc1cccc(N2CCN(C(=O)c3ccc(CS(=O)c4ccccc4Cl)o3)CC2)c1 (centres undefined)	8	0	-35	-3	56*	53*
CC(C)c1ccc(NC(=O)N2CCCC2C(=O)Nc2ccc(-n3cnnn3)cc2)cc1 (centres undefined)	-1	1	-7	-10	-21	x
COc1cc(C(=O)NCCC(=O)NC(C)CCc2ccccc2)cc(OC)c1OC (centres undefined)	-4	2	21	-1	21	x
O=c1c2sc(-c3ccccc3)cc2nc2n1CCCCC2	0	6	-209	-3	-166	-123
Cc1ccc(C(=O)c2coc3ccc(O)c(Cl)c23)cc1	2	5	-55	4	-42	x
O=C(CSc1cccc(C(F)(F)F)c1)Nc1ccc(N2CCOCC2)cc1	-1	-1	7	-8	15	x
Cc1ccc(C(=O)CSc2nnc3n2CCCCC3)s1	4	6	-21	0	-36	x
CS(=O)(=O)c1cnc2c(-c3ccc(F)cc3)cnn2c1N	6	8	-179	20	-136	x
COc1cccc(-c2cc(=O)c3cc(NC(=O)c4ccccc4)ccc3[nH]2)c1	19	0	-60	0	90*	52*
Cc1ccc(NC(=O)Nc2ccc3c(c2)OCO3)cc1F	-2	6	-104	3	-174	-52
CCCN1CCN(C2CCCCC2NS(=O)(=O)c2ccccc2)CC1 (centres undefined)	-6	0	-2	10	16	x
COc1ccc(C2=Nn3c([n+](C)c4ccccc43)SC2)cc1	2	0	25	5	54*	63*
Cc1cc(C(=O)CCC(=O)N(C)CC(=O)Nc2c(Cl)cccc2Cl)c(C)s1	-1	0	12	8	-11	x
CC(=O)C(Cc1ccccc1)NC(=O)CN1c2cccc3cccc(c23)S1(=O)=O (centres undefined)	-3	-1	1	-4	6	x
COC(=O)c1cn(NC(=O)c2cc([N+](=O)[O-])ccc2F)c(=O)c2ccccc12	-2	-1	-103	10	97*	90*
COc1ccccc1C1c2ccc3ccccc3c2Oc2ncn(CCN(C)C)c(=N)c21 (centres undefined)	3	2	7	-31	78*	13
Cc1cnc(NC(=O)C2CC(=O)N(c3cccc(Cl)c3)C2)s1 (centres undefined)	-10	-4	0	-8	75*	72*
COc1ccc(CS(=O)(=O)/C(Cl)=C(/Cl)C(=O)Nc2ccc(OC)nc2)cc1	-9	6	-156	-9	81*	85*
Cc1ccc(C)c(C(=O)CN2C(=O)NC3(CCC(C)CC3)C2=O)c1 (centres undefined)	-1	1	-68	-25	64*	8
CCOC(=O)c1c(C)[nH]c(C(=O)Nc2ccc3c(c2)OCO3)c1C	1	6	-154	x	-187	-94
COc1ccc(NC(=O)C(=O)NCC2CCCN2S(=O)(=O)c2cccs2)cc1 (centres undefined)	0	2	-4	-1	65*	54*
Cc1c(-c2ccccc2)oc2c(C(=O)N3CCN(c4ccc([N+](=O)[O-])cc4)CC3)cccc2c1=O	-4	1	-23	-32	2	x
CCN1CCc2c(sc(NC(=O)c3ccc(S(=O)(=O)N(CC)c4ccccc4)cc3)c2C(N)=O)C1	22	1	-23	-150	15	x
CCc1ccc(CCC(=O)Nc2ncc(Cc3ccccc3Cl)s2)o1	11	2	-58	-30	66*	2

Compound activity: PubChem BioAssay, Sanford-Burnham Center for Chemical Genomics
